Measurements pooled from the literature.
SIRT6: NAD-dependent protein deacylase sirtuin-6 (SIRT6, Homo sapiens, UniProt Q8N6T7)
VRK1: Serine/threonine-protein kinase VRK1 (VRK1, Homo sapiens, UniProt Q99986)
BRD7: Bromodomain-containing protein 7 (BRD7, Homo sapiens, UniProt Q9NPI1)
PBK: Lymphokine-activated killer T-cell-originated protein kinase (PBK, Homo sapiens, UniProt Q96KB5)

SMILES	target	test	system	conditions	measurement	result
Nc1nonc1-n1cc(C(=O)N/N=C/c2ccccc2C(=O)O)nn1	SIRT6	enzyme activity, inhibitor, fluorescence	–	100 µM	remaining activity	84.2%
Nc1ncnc2occ(-c3ccc(NC(=O)Nc4cc(C(F)(F)F)ccc4F)cc3)c12	Serine/threonine-protein kinase TNNI3K (TNNI3K, Homo sapiens, UniProt Q59H18)	cell-free assay	–	20 µM	remaining signal	1.5%
Nc1nonc1-n1cc(C(=O)N/N=C/c2ccco2)nn1	SIRT6	enzyme activity, inhibitor, fluorescence	–	100 µM	remaining activity	40.9%
Cc1cccc(Sc2ccc(CONC(=O)c3ccc(C(N)=O)cc3)cc2C(F)(F)F)c1	SIRT6	enzyme activity, inhibitor, fluorescence	–	100 µM	inhibition	100%
Cn1c2c(Cl)c(Cl)ccc2c2cc(N)[nH]c(=O)c21	VRK1	thermal stability, DSF	–	10 µM	ΔTm	1.3 °C
CC(C)(O)c1cn(-c2ccc(-c3cccc(S(C)(=O)=O)c3)cc2)c(C(C)(C)c2ccccc2Cl)n1	Oxysterols receptor LXR-beta (NR1H2, Homo sapiens, UniProt P55055)	reporter gene, agonist	CV-1	–	Emax	72%
Cc1cc2c(cc1N1C(=O)c3cccc4c(Cl)ccc(c34)C1=O)n(C)c(=O)n2C	BRD7	thermal stability, DSF	–	10 µM	ΔTm	2.3 °C
NC(=O)c1ccc(C(=O)NOCc2ccc(Sc3ccc(F)cc3)c(C(F)(F)F)c2)cc1	SIRT6	enzyme activity, inhibitor, fluorescence	–	100 µM	inhibition	90.2%
O=C(Nc1ccc(S(=O)(=O)N2CCC(Cl)CC2)cc1)c1ccc([N+](=O)[O-])o1	Voltage-dependent N-type calcium channel subunit alpha-1B (Cacna1b, Rattus norvegicus, UniProt Q02294)	cell-free assay	–	10 µM	inhibition	18%
CC1(C)NC(=O)c2[nH]c3c(Cl)c(Cl)ccc3c2C1C#N (stereo not drawn)	VRK1	thermal stability, DSF	–	10 µM	ΔTm	0.2 °C
NC(=O)c1ccc(C(=O)NOCc2cc(Cl)cc(Cl)c2)cc1	SIRT6	enzyme activity, inhibitor, fluorescence	–	100 µM	inhibition	88.2%
Nc1nonc1-n1cc(C(=O)N/N=C/c2cccc(O)c2O)nn1	SIRT6	enzyme activity, inhibitor, fluorescence	–	100 µM	remaining activity	27.2%
Cc1ccc(C(=O)Nc2ccc(CN3CCN(C)CC3)c(C(F)(F)F)c2)cc1C#Cc1cnc2cccnn12	Mitogen-activated protein kinase 6 (MAPK6, Homo sapiens, UniProt Q16659)	enzyme activity, inhibitor	–	23.5 nM	remaining activity	100%
Nc1nonc1-n1cc(C(=O)N/N=C/c2ccccc2)nn1	SIRT6	enzyme activity, inhibitor, fluorescence	–	100 µM	remaining activity	38.9%
N#CC1c2c([nH]c3c(Cl)c(Cl)ccc23)C(=O)NC12CCCCC2 (racemic)	PBK	thermal stability, DSF	–	10 µM	ΔTm	0.8 °C
COC(=O)c1ccc(O)c(/C=N/NC(=O)c2cn(-c3nonc3N)nn2)c1	SIRT6	enzyme activity, inhibitor, fluorescence	–	100 µM	remaining activity	99.6%
NC(=O)c1ccc(C(=O)NOCc2ccc(Sc3ccc(N)cc3)c(C(F)(F)F)c2)cc1	SIRT6	enzyme activity, inhibitor, fluorescence	–	100 µM	inhibition	97.3%

SMILES	target	test	system	conditions	measurement	result
Cn1c2c(Cl)c(Cl)ccc2c2cc[nH]c(=O)c21	PBK	thermal stability, DSF	–	10 µM	ΔTm	-0.6 °C
Nc1nonc1-n1cc(C(=O)N/N=C/c2ccc([N+](=O)[O-])cc2O)nn1	SIRT6	enzyme activity, inhibitor, fluorescence	–	100 µM	remaining activity	20.6%
NCCc1ccc(C(=O)NOCc2ccc(C(F)(F)F)cc2)cc1	SIRT6	enzyme activity, inhibitor, fluorescence	–	100 µM	inhibition	88.4%
CCC1(CC)NC(=O)c2c(c3ccc(Cl)c(Cl)c3n2C)C1C#N (stereo not drawn)	PBK	thermal stability, DSF	–	10 µM	ΔTm	0 °C
NC(=O)c1ccc(C(=O)NOCc2ccccc2Cl)cc1	SIRT6	enzyme activity, inhibitor, fluorescence	–	100 µM	inhibition	78.2%
Nc1nonc1-n1cc(C(=O)N/N=C/c2ccc(O)c(O)c2O)nn1	SIRT6	enzyme activity, inhibitor, fluorescence	–	100 µM	remaining activity	51.3%
CC/C(=N\NC(=O)NCc1cccc(O)c1)c1ccc(O)c(C)c1O	ALK tyrosine kinase receptor (ALK, Homo sapiens, UniProt Q9UM73, G1269A)	enzyme activity, inhibitor	–	0.1 µM	inhibition	0.4%
Cn1c2c(c3ccc(Cl)c(Cl)c31)C(C#N)C(C)(C)NC2=O (stereo not drawn)	VRK1	thermal stability, DSF	–	10 µM	ΔTm	0.1 °C
Cc1cc(NC(=O)c2cccc3cc(-c4cccc5[nH]nc(N)c45)ccc23)ccc1F	Angiopoietin-1 receptor (TEK, Homo sapiens, UniProt Q02763)	enzyme activity, inhibitor	–	0.1 µM	activity vs control	96%
COc1ccc(Sc2ccc(CONC(=O)c3ccc(C(N)=O)cc3)cc2C(F)(F)F)cc1	SIRT6	enzyme activity, inhibitor, fluorescence	–	100 µM	inhibition	97.4%
C[S+]([O-])c1ccc(-c2nc(-c3ccncc3)c(-c3ccc(F)cc3)[nH]2)cc1 (stereo not drawn)	BRD7	thermal stability, DSF	–	10 µM	ΔTm	0.34 °C
CN1CCC2(CC1)NC(=O)c1c(c3ccc(Cl)c(Cl)c3n1C)C2C#N (racemic)	PBK	thermal stability, DSF	–	10 µM	ΔTm	-0.2 °C
Nc1nonc1-n1cc(C(=O)N/N=C/c2ccc(O)cc2)nn1	SIRT6	enzyme activity, inhibitor, fluorescence	–	100 µM	remaining activity	34.5%
Cn1c2c(c3ccc(Cl)c(Cl)c31)C(C#N)C1(CCCC1)NC2=O (stereo not drawn)	PBK	thermal stability, DSF	–	10 µM	ΔTm	0 °C
NC(=O)c1ccc(C(=O)NOCc2ccc(C(F)(F)F)c(Cl)c2)cc1	SIRT6	enzyme activity, inhibitor, fluorescence	–	100 µM	inhibition	90.4%
Cc1ccc(C(=O)NCc2ccsc2)cc1C#Cc1cn(C(C)C)c2ncnc(N)c12	[Pyruvate dehydrogenase (acetyl-transferring)] kinase isozyme 4, mitochondrial (PDK4, Homo sapiens, UniProt Q16654)	enzyme activity, inhibitor	–	1 µM	activity vs control	119%
